Several values for one entry are separate records, joined by “and”; a condition that tells them apart may be missing. Equal entries are not always repeated.
Legend:
[1] = target: T1, Growth hormone-releasing hormone receptor (Rattus norvegicus) (UniProt Q02644); experiment: Tested for the potency of growth hormone (GRF) on subcutaneous administration in anesthetized male Charles River rats; assay type: functional, organism-based
T1 sequence (whole entry): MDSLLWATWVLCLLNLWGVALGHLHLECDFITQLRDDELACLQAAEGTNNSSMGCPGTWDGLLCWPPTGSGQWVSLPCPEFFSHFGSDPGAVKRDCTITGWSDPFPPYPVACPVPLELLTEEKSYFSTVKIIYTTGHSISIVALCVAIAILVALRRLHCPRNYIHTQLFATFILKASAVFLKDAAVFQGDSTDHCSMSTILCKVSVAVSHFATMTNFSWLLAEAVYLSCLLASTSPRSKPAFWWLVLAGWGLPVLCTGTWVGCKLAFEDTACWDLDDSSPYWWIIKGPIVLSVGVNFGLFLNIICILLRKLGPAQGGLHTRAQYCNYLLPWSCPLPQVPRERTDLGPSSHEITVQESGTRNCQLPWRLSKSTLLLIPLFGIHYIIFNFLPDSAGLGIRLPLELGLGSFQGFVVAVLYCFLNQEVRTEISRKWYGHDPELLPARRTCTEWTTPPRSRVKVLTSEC
Outline: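 Pentobarbital-anesthetized male rats (175-275 g), six to nine per group, received two subcutaneous doses of analogue or of reference GRF(1-29)NH2, in 0.5 mL, 30 min after anesthesia. Plasma GH measured by RIA 15 min later. Potency with 95% confidence limits calculated from a four-point assay design by the Pugsley method.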

[2] = target: T1, Growth hormone-releasing hormone receptor (Rattus norvegicus); experiment: Effect on growth hormone release(GRF) was determined in nembutal-anesthetized rat, at dose of 100 ug/100 g body weight.; assay type: functional
Outline: (§1)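 Male Charles River rats (175-275 g), anesthetized with sodium pentobarbital 6 mg/100 g body weight. Six to nine per group. Peptide or saline given subcutaneously in 0.5 mL, 30 min after anesthetic. Jugular vein blood taken 15 min post-injection. Plasma GH measured by radioimmunoassay and reported as ng/mL, mean ± SEM.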

[3] = target: T1, Growth hormone-releasing hormone receptor (Rattus norvegicus); experiment: Effect on growth hormone release(GRF) was determined in nembutal-anesthetized rat, at dose of 10 ug/100 g body weight.; assay type: functional; outline: as §1
[4] = target: T1, Growth hormone-releasing hormone receptor (Rattus norvegicus); experiment: In vitro rat pituitary cell growth hormone response was obtained; assay type: functional, cell-based; details: Pituitary gland cell
Rattus norvegicus [5] = experiment: Effect on growth hormone release(GRF) was determined in nembutal-anesthetized rat, at dose of 20 ug/100 g body weight.; assay type: functional, organism-based; outline: as §1
Rattus norvegicus [6] = experiment: Effect on growth hormone release(GRF) was determined in nembutal-anesthetized rat, at dose of 50 ug/100 g body weight.; assay type: functional, organism-based; outline: as §1
Rattus norvegicus [7] = species: Rattus norvegicus; experiment: In vitro rat pituitary cell growth hormone response to the compound was obtained; assay type: functional, Pituitary gland cell

| Molecule | Potency [1] [%] | Plasma GH release [2] [ng/mL] | Plasma GH release [3] | Potency [4] [%] | Plasma GH release (Rattus norvegicus [5]) [ng/mL] | Plasma GH release (Rattus norvegicus [6]) [ng/mL] | Potency (Rattus norvegicus [7]) [%] |
| --- | --- | --- | --- | --- | --- | --- | --- |
| CC[C@H](C)[C@H](NC(=O)[C@H](C)NC(=O)[C@@H](CC(=O)O)NC(=O)[C@@H](C)NC(=O)[C@@H](N)Cc1ccc(O)cc1)C(=O)N[C@@H](Cc1ccccc1)C(=O)N[C@H](C(=O)N[C@H](CC(N)=O)C(=O)N[C@@H](CO)C(=O)N[C@@H](Cc1ccc(O)cc1)C(=O)N[C@@H](CCCN=C(N)N)C(=O)N[C@@H](CCCCN)C(=O)N[C@H](C(=O)N[C@@H](CC(C)C)C(=O)NCC(=O)N[C@@H](CCC(N)=O)C(=O)N[C@@H](CC(C)C)C(=O)N[C@@H](CO)C(=O)N[C@@H](C)C(=O)N[C@@H](CCCN=C(N)N)C(=O)N[C@@H](CCCCN)C(=O)N[C@@H](CC(C)C)C(N)=O)C(C)C)[C@@H](C)O | < 5 | 340 | 314 ng/mL | – | – | – | – |
| CC[C@H](C)[C@H](NC(=O)[C@H](C)NC(=O)[C@H](CC(=O)O)NC(=O)[C@@H](C)N(C)C(=O)[C@@H](N)Cc1ccc(O)cc1)C(=O)N[C@@H](Cc1ccccc1)C(=O)N[C@H](C(=O)N[C@H](CC(N)=O)C(=O)N[C@@H](CO)C(=O)N[C@@H](Cc1ccc(O)cc1)C(=O)N[C@@H](CCCN=C(N)N)C(=O)N[C@@H](CCCCN)C(=O)N[C@H](C(=O)N[C@@H](CC(C)C)C(=O)NCC(=O)N[C@@H](CCC(N)=O)C(=O)N[C@@H](CC(C)C)C(=O)N[C@@H](CO)C(=O)N[C@@H](C)C(=O)N[C@@H](CCCN=C(N)N)C(=O)N[C@@H](CCCCN)C(=O)N[C@@H](CC(C)C)C(N)=O)C(C)C)[C@@H](C)O | < 5 | 385 | 512 ng/mL | – | – | – | – |
| CC[C@H](C)[C@H](NC(=O)[C@H](C)NC(=O)[C@H](CC(=O)O)NC(=O)[C@H](C)NC(=O)[C@@H](N)Cc1ccc(O)cc1)C(=O)N[C@@H](Cc1ccccc1)C(=O)N[C@H](C(=O)N[C@@H](CC(N)=O)C(=O)N[C@@H](CO)C(=O)N[C@@H](Cc1ccc(O)cc1)C(=O)N[C@@H](CCCN=C(N)N)C(=O)N[C@@H](CCCCN)C(=O)N[C@H](C(=O)N[C@@H](CC(C)C)C(=O)NCC(=O)N[C@@H](CCC(N)=O)C(=O)N[C@@H](CC(C)C)C(=O)N[C@@H](CO)C(=O)N[C@@H](C)C(=O)N[C@@H](CCCN=C(N)N)C(=O)N[C@@H](CCCCN)C(=O)N[C@@H](CC(C)C)C(=O)N[C@@H](CC(C)C)C(=O)N[C@@H](CCC(N)=O)C(N)=O)C(C)C)[C@@H](C)O | < 1 | – | – | 0.008 | – | – | – |
| Ac-HADAIFTNSYRKVLGQLSARKLLQ-NH2 | < 5 | 719 | 358 ng/mL | – | – | – | – |
| CC[C@H](C)[C@H](NC(=O)[C@H](C)NC(=O)[C@@H](CC(=O)O)NC(=O)[C@H](C)NC(=O)[C@@H](N)Cc1ccc(O)cc1)C(=O)N[C@@H](Cc1ccccc1)C(=O)N[C@H](C(=O)N[C@H](CC(N)=O)C(=O)N[C@@H](CO)C(=O)N[C@@H](Cc1ccc(O)cc1)C(=O)N[C@@H](CCCN=C(N)N)C(=O)N[C@@H](CCCCN)C(=O)N[C@H](C(=O)N[C@@H](CC(C)C)C(=O)NCC(=O)N[C@@H](CCC(N)=O)C(=O)N[C@@H](CC(C)C)C(=O)N[C@@H](CO)C(=O)N[C@@H](C)C(=O)N[C@@H](CCCN=C(N)N)C(=O)N[C@@H](CCCCN)C(=O)N[C@@H](CC(C)C)C(N)=O)C(C)C)[C@@H](C)O | < 5 | 401 | 498 ng/mL | – | – | – | – |
| CC[C@H](C)[C@H](NC(=O)C(CC(=O)O)NC(=O)[C@H](CCC(N)=O)NC(=O)[C@H](CC(C)C)NC(=O)[C@H](CC(C)C)NC(=O)[C@H](CCCCN)NC(=O)[C@H](CCCN=C(N)N)NC(=O)[C@H](C)NC(=O)[C@H](CO)NC(=O)[C@H](CC(C)C)NC(=O)[C@H](CCC(N)=O)NC(=O)CNC(=O)[C@H](CC(C)C)NC(=O)[C@@H](NC(=O)[C@H](CCCCN)NC(=O)[C@H](CCCN=C(N)N)NC(=O)[C@H](Cc1ccc(O)cc1)NC(=O)[C@H](CO)NC(=O)[C@H](CC(N)=O)NC(=O)[C@@H](NC(=O)[C@H](Cc1ccccc1)NC(=O)[C@@H](NC(=O)[C@H](C)NC(=O)C(CC(=O)O)NC(=O)[C@@H](C)NC(=O)[C@@H](N)Cc1ccc(O)cc1)[C@@H](C)CC)[C@@H](C)O)C(C)C)C(=O)N[C@@H](CCSC)C(=O)N[C@@H](CO)C(=O)N[C@@H](CCCN=C(N)N)C(N)=O (stereo in doubt) | 670 | – | – | – | – | – | 150 |
| CC[C@H](C)[C@H](NC(=O)[C@H](C)NC(=O)[C@H](CC(=O)O)NC(=O)[C@H](C)NC(=O)[C@H](Cc1ccc(O)cc1)NC(C)=O)C(=O)N[C@@H](Cc1ccccc1)C(=O)N[C@H](C(=O)N[C@@H](CC(N)=O)C(=O)N[C@@H](CO)C(=O)N[C@@H](Cc1ccc(O)cc1)C(=O)N[C@@H](CCCN=C(N)N)C(=O)N[C@@H](CCCCN)C(=O)N[C@H](C(=O)N[C@@H](CC(C)C)C(=O)NCC(=O)N[C@@H](CCC(N)=O)C(=O)N[C@@H](CC(C)C)C(=O)N[C@@H](CO)C(=O)N[C@@H](C)C(=O)N[C@@H](CCCN=C(N)N)C(=O)N[C@@H](CCCCN)C(=O)N[C@@H](CC(C)C)C(=O)N[C@@H](CC(C)C)C(=O)N[C@@H](CCC(N)=O)C(=O)N[C@@H](CC(=O)O)C(=O)N[C@H](C(=O)N[C@@H](CCSC)C(=O)N[C@@H](CO)C(=O)N[C@@H](CCCN=C(N)N)C(N)=O)[C@@H](C)CC)C(C)C)[C@@H](C)O | 1200 | – | – | – | – | – | 240 |

Further lines, with some results ahead:

| Potency [1] [%] | Plasma GH release [2] [ng/mL] | Plasma GH release [3] | Potency [4] [%] | Molecule | Plasma GH release (Rattus norvegicus [5]) [ng/mL] | Plasma GH release (Rattus norvegicus [6]) [ng/mL] | Potency (Rattus norvegicus [7]) [%] |
| --- | --- | --- | --- | --- | --- | --- | --- |
| 54 | – | – | – | Ac-YADAIFTNSYRKVLGQLSARKLLQDIL-NH2 | 1270 | 2730 | – |
| < 5 | 664 | 396 ng/mL | – | Ac-YADAIFTNSYRKVLGQLSARKLLQ-NH2 | – | – | – |
| 220 | – | – | – | CC[C@H](C)[C@H](NC(=O)[C@H](C)NC(=O)[C@H](CC(=O)O)NC(=O)[C@H](C)NC(=O)[C@@H](N)Cc1ccc(O)cc1)C(=O)N[C@@H](Cc1ccccc1)C(=O)N[C@H](C(=O)N[C@H](CC(N)=O)C(=O)N[C@@H](CO)C(=O)N[C@@H](Cc1ccc(O)cc1)C(=O)N[C@@H](CCCN=C(N)N)C(=O)N[C@@H](CCCCN)C(=O)N[C@H](C(=O)N[C@@H](CC(C)C)C(=O)NCC(=O)N[C@@H](CCC(N)=O)C(=O)N[C@@H](CC(C)C)C(=O)N[C@@H](CO)C(=O)N[C@@H](C)C(=O)N[C@@H](CCCN=C(N)N)C(=O)N[C@@H](CCCCN)C(=O)N[C@@H](CC(C)C)C(=O)N[C@@H](CC(C)C)C(=O)N[C@@H](CCC(N)=O)C(=O)N[C@@H](CC(=O)O)C(=O)N[C@H](C(=O)N[C@@H](CCSC)C(=O)N[C@@H](CO)C(=O)N[C@@H](CCCN=C(N)N)C(N)=O)[C@@H](C)CC)C(C)C)[C@@H](C)O | – | – | – |
| < 5 | – | 417 ng/mL and 305 ng/mL | – | CC[C@H](C)[C@H](NC(=O)[C@H](C)NC(=O)[C@H](CC(=O)O)NC(=O)[C@@H](C)NC(=O)[C@@H](N)Cc1ccc(O)cc1)C(=O)N[C@@H](Cc1ccccc1)C(=O)N[C@H](C(=O)N[C@H](CC(N)=O)C(=O)N[C@@H](CO)C(=O)N[C@@H](Cc1ccc(O)cc1)C(=O)N[C@@H](CCCN=C(N)N)C(=O)N[C@@H](CCCCN)C(=O)N[C@H](C(=O)N[C@@H](CC(C)C)C(=O)NCC(=O)N[C@@H](CCC(N)=O)C(=O)N[C@@H](CC(C)C)C(=O)N[C@@H](CO)C(=O)N[C@@H](C)C(=O)N[C@@H](CCCN=C(N)N)C(=O)N[C@@H](CCCCN)C(=O)N[C@@H](CC(C)C)C(N)=O)C(C)C)[C@@H](C)O | – | – | – |
